Laboratory results from the RNAGym collection of RNA variant scans (doi:10.1002/anie.201605470).

B1: Osa-1-4 twister ribozyme (parent)
chain: CCGCCUAACACUGCCAAUGCCGGUCCCAAGCCCGGAUAAAAGUGGAGGGGGCGG

Variants of: B1
Assay: self-cleavage, relative activity (ratio to wild type); higher = more cleavage; co-transcriptional
Procedure, shortened: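 Values are relative activity: the fraction cleaved, normalised to wild type. A doped DNA template for a 54-nucleotide twister ribozyme from Oryza sativa had 97 % wild-type base and 1 % of each other base at the 48 positions downstream of the cleavage site. The RNA was transcribed in vitro for 2 h at 37 °C so that it could cleave itself co-transcriptionally, then sequenced deeply, with cleavage status scored from the presence or absence of upstream sequence in reads.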
Variant CCGCCUAACACUGCCAACGCCGGUCCCAAGCCCGUAUAAAAGUGGAGGGGGCGG has a self-cleavage of 0.5.
For CCGCCUAACACUGCCAAGGCCGGUCCCAAGCCCGUAUAAAAGUGGAGGGGGCGG, the self-cleavage was 0.77.
Work on CCGCCUAACACUGCCAAUGCCGGUCCCAAGCCCGGCUAAAAGUGGAGGGGGCGG yielded a self-cleavage of 0.86.
Work on CCGCCUAACACUGCCAAUGCCGGUCCCAAGCCCGCAUAAAAGUGGAGUGGGCGG yielded a self-cleavage of 0.04.
In the case of CCGCCUAACACUGCCAAUGCCGGUCCCAAGCCCGCAUAAAAGUGGAGCGGGCGG, the self-cleavage is reported as 0.04.
For CCGCCUAACACUGCCAAUGCCGGUCCCAAGCCCGCAUAAAAGUGGAGAGGGCGG, the self-cleavage was 0.05.
Variant CCGCCUAACACUGCCAAUGCCGGUCCCAAGCCCGCAUAAAAGUGGAGGGAGCGG has a self-cleavage of 0.24.
With CCGCCUAACACUGCCAAUGCCGGUCCCAAGCCCGCAUAAAAGUGGAGGGUGCGG the self-cleavage was 0.17.
Work on CCGCCUAACACUGCCAAUGCCGGUCCCAAGCCCGCAUAAAAGUGGAGGGCGCGG yielded a self-cleavage of 0.1.
CCGCCUAACACUGCCAAUGCCGGUCCCAAGCCCGCAUAAAAGUGUAGGGGGCGG showed a self-cleavage of 0.05.
In the case of CCGCCUAACACUGCCAAUGCCGGUCCCAAGCCCGCAUAAAAGUGAAGGGGGCGG, the self-cleavage is reported as 0.05.
With CCGCCUAACACUGCCAAUGCCGGUCCCAAGCCCGCAUAAAAGUGCAGGGGGCGG the self-cleavage was 0.07.
Work on CCGCCUAACACUGCCAAUGCCGGUCCCAAGCCCGUAUAAAAGUGGAGUGGGCGG yielded a self-cleavage of 0.08.
In the case of CCGCCUAACACUGCCAAUGCCGGUCCCAAGCCCGUAUAAAAGUGGAGAGGGCGG, the self-cleavage is reported as 0.09.
With CCGCCUAACACUGCCAAUGCCGGUCCCAAGCCCGUAUAAAAGUGGAGCGGGCGG the self-cleavage was 0.07.
CCGCCUAACACUGCCAAUGCCGGUCCCAAGCCCGCAUAAAAGUGGACGGGGCGG gave a self-cleavage of 0.05.
In the case of CCGCCUAACACUGCCAAUGCCGGUCCCAAGCCCGCAUAAAAGUGGAUGGGGCGG, the self-cleavage is reported as 0.05.
Work on CCGCCUAACACUGCCAAUGCCGGUCCCAAGCCCGCAUAAAAGUGGAAGGGGCGG yielded a self-cleavage of 0.05.
Work on CCGCCUAACACUGCCAAUGCCGGUCCCAAGCCCGUAUAAAAGAGGAGGGGGCGG yielded a self-cleavage of 0.44.
In the case of CCGCCUAACACUGCCAAUGCCGGUCCCAAGCCCGUAUAAAAGGGGAGGGGGCGG, the self-cleavage is reported as 0.12.
Variant CCGCCUAACACUGCCAAUGCCGGUCCCAAGCCCGUAUAAAAGCGGAGGGGGCGG has a self-cleavage of 0.21.
Variant CCGCCUAUCACUGCCAAUGCCGGUCCCAAGCCCGGCUAAAAGUGGAGGGGGCGG has a self-cleavage of 0.09.
For CCGCCUAGCACUGCCAAUGCCGGUCCCAAGCCCGGCUAAAAGUGGAGGGGGCGG, the self-cleavage was 0.14.
CCGCCUACCACUGCCAAUGCCGGUCCCAAGCCCGGCUAAAAGUGGAGGGGGCGG showed a self-cleavage of 0.06.
Work on CCGCCUAACACUGCCAAAGCCGGUCCCAAGCCCGCAUAAAAGUGGAGGGGGCGG yielded a self-cleavage of 0.84.
Work on CCGCCUAACACUGCCAAGGCCGGUCCCAAGCCCGCAUAAAAGUGGAGGGGGCGG yielded a self-cleavage of 0.77.
For CCGCCUAACACUGCCAACGCCGGUCCCAAGCCCGCAUAAAAGUGGAGGGGGCGG, the self-cleavage was 0.56.
In the case of CCGCCUAACACUGCCAAUGCCGGUCCCAAGCCCGUAUAAAAGUGGACGGGGCGG, the self-cleavage is reported as 0.07.
With CCGCCUAACACUGCCAAUGCCGGUCCCAAGCCCGUAUAAAAGUGGAAGGGGCGG the self-cleavage was 0.15.
For CCGCCUAACACUGCCAAUGCCGGUCCCAAGCCCGUAUAAAAGUGGAUGGGGCGG, the self-cleavage was 0.14.
With CCGCCUAACACUGCCAAUGCCGGUCCCAAGCCCGUAUAAAAGUGGAGGGGGCGG the self-cleavage was 0.9.
In the case of CCGCCUAACACUGCCAAUGCCGGUCCCAAGCCCGUAUAAAAGUGUAGGGGGCGG, the self-cleavage is reported as 0.09.
Variant CCGCCUAACACUGCCAAUGCCGGUCCCAAGCCCGUAUAAAAGUGCAGGGGGCGG has a self-cleavage of 0.06.
For CCGCCUAACACUGCCAAUGCCGGUCCCAAGCCCGUAUAAAAGUGAAGGGGGCGG, the self-cleavage was 0.19.
CCGCCUAACACUGCCAAUGCCGGUCCCAAGCCCGUAUAAAAGUGGAGGUGGCGG showed a self-cleavage of 0.1.
For CCGCCUAACACUGCCAAUGCCGGUCCCAAGCCCGUAUAAAAGUGGAGGAGGCGG, the self-cleavage was 0.11.
In the case of CCGCCUAACACUGCCAAUGCCGGUCCCAAGCCCGUAUAAAAGUGGAGGCGGCGG, the self-cleavage is reported as 0.06.
Variant CCGCCUAACACUGCCAAUGCCGGUCCCAAGCCCGCAGAAAAGUGGAGGGGGCGG has a self-cleavage of 0.9.
With CCGCCUAACACUGCCAAUGCCGGUCCCAAGCCCGCAAAAAAGUGGAGGGGGCGG the self-cleavage was 0.93.
For CCGCCUAACACUGCCAAUGCCGGUCCCAAGCCCGCACAAAAGUGGAGGGGGCGG, the self-cleavage was 0.94.
With CCGCCUAACACUGCCAAUGCCGGUCCCAAGCCCGUAUAAAAUUGGAGGGGGCGG the self-cleavage was 0.08.
CCGCCUAACACUGCCAAUGCCGGUCCCAAGCCCGUAUAAAAAUGGAGGGGGCGG showed a self-cleavage of 0.35.
CCGCCUAACACUGCCAAUGCCGGUCCCAAGCCCGUAUAAAACUGGAGGGGGCGG showed a self-cleavage of 0.11.
For CCGCCUAACACUGCCAAUGCCGGUCCCAAGCCCGGCUCAAAGUGGAGGGGGCGG, the self-cleavage was 0.81.
CCGCCUAACACUGCCAAUGCCGGUCCCAAGCCCGGCUUAAAGUGGAGGGGGCGG gave a self-cleavage of 0.79.
Work on CCGCCUAACACUGCCAAUGCCGGUCCCAAGCCCGGCUGAAAGUGGAGGGGGCGG yielded a self-cleavage of 0.54.
CCGCCUAACACUGCCAAUGCCGGUCCCAAGCCCGCAUAAAAGUGGAGGGGGCAG showed a self-cleavage of 0.12.
For CCGCCUAACACUGCCAAUGCCGGUCCCAAGCCCGCAUAAAAGUGGAGGGGGCUG, the self-cleavage was 0.09.
For CCGCCUAACACUGCCAAUGCCGGUCCCAAGCCCGCAUAAAAGUGGAGGGGGCCG, the self-cleavage was 0.06.
